Screens as filed in PubChem BioAssay.
HTR5A inv ctr – counter-screen for OPRM1-OPRD1 inverse agonists: human HTR5A inverse agonism | inhibition, % at 9.3 µM | 0.083% of 340,000 active | P47898 | HTR5A cell line, luminescence; in the data active means inhibition mostly above about 23%, no sharp cut-off; inactive means mostly below about 18%
HTR5A ag ctr – counter-screen for OPRM1-OPRD1 agonists: human HTR5A agonism. 0.61% of 340,000 active. HTR5A agonist assay, luminescence, cell-based. AID 504692. P47898. activation, % at 9.3 µM; in the data active means activation mostly above about 9.5%, no sharp cut-off; inactive means mostly below about 7.6%
MOR-DOR inv ag – mu-delta opioid heterodimer inverse agonism | P35372+P41143 | cell-based MOR-DOR heterodimer luminescence | inhibition, % at 9.3 µM | 0.21% of 340,000 active | AID 504357; in the data active means inhibition above about 22%, passing the limit was not always enough
Arrestin-AP2 inh – inhibitors of human beta-arrestin and AP2 interaction. inhibition, % at 10 µM. FITC-arrestin peptide / GST-AP2 beads, flow cytometry; AP2 beta2 appendage carries R879A mutation. 0.31% of 340,000 active;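 active means inhibition above a set limit, near 3 SD of compounds lacking own fluorescence, cut at about 54% in these data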
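Measured by: flow cytometry, FL1 (488/535 nm); Material: AP2 appendage R879A on GSH beads; Evaluation: percent response; Timing: pre-incubation 12 min, peptide binding 1 h, room temperature; Also added: 50 nM FITC-arrestin peptide; Medium: PBS with 0.05% Tween 20 and 0.1% BSA.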
DAGLB inhibitor – blocks human DAGLB lipase activity. inhibition, % at 5.17 µM. 0.059% of 340,000 active. HEK293T DAGLB membrane lysate, EnzChek fluorogenic substrate; in the data active means inhibition above about 34%
OPRM1-OPRD1 ag – agonists of human mu-delta opioid receptor heterodimerization; cells, OPRM1-OPRD1 heterodimerization, luminescence; activation, % at 9.3 µM; 0.3% of 340,000 active; in the data active means activation above about 18%
Arr-AP2 CP1 – inhibitors of human beta-arrestin and AP2 interaction | inhibition, % at 10 µM | shares compounds with Arrestin-AP2 inh | 2% of 1,300 active | AID 504908 | GST-AP2 beads, FITC arrestin peptide binding, flow cytometry; GST-fused beta2-adaptin appendage, R879A mutant;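 active means inhibition above a set limit, roughly 3 SD of non-fluorescent compound noise, cut at about 38% in these data; inactive means inhibition at or below that limit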;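 further: loss of bead fluorescence from 50 nM FITC arrestin peptide bound to appendage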
Target sequence (P63010 whole entry, looked up, the tested form may be a part, one chain of several): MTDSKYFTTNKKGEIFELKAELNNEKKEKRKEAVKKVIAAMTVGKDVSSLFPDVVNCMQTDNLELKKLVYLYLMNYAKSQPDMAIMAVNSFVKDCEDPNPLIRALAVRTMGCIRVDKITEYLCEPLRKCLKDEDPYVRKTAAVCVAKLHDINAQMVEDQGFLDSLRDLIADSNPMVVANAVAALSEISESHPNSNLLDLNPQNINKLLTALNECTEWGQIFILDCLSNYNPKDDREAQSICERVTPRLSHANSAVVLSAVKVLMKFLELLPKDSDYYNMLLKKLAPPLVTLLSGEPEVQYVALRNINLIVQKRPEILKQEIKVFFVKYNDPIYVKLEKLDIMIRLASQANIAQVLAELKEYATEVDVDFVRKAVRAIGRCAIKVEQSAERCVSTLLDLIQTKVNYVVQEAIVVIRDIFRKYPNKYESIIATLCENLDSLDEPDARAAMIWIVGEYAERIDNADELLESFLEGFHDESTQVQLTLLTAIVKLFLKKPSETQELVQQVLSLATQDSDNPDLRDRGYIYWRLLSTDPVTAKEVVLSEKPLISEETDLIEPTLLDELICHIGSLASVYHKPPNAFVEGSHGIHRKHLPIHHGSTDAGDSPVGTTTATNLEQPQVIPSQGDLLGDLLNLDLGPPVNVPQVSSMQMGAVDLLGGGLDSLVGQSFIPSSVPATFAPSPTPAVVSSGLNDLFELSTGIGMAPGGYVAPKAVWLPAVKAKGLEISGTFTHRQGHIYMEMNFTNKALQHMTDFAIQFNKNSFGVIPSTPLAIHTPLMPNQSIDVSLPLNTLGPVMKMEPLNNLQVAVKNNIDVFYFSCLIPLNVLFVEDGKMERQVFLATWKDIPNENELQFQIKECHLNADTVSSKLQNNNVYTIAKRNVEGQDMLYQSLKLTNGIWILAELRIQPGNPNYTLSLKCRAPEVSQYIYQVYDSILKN
GST GSH counter – disrupts GST binding to glutathione beads, arrestin-AP2 artifact | shares compounds with Arrestin-AP2 inh | GST-fluorescein binding to GSH beads, fluorescence, counter-screen | inhibition, % at 10 µM | 2% of 1,300 active | AID 588338;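 active means inhibition above 50%, about 3 SD of the inhibition seen with non-fluorescent compounds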;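 further: fluorescein maleimide labelled GST captured on 4 micron glutathione beads; higher means more loss of bead fluorescence from quenching or blocked binding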
A number is an active result; – = inactive; · = no result shown. In the library only some 1.4% were active in any assay of this set; here they are far more common.

SMILES	HTR5A inv ctr	HTR5A ag ctr	MOR-DOR inv ag	Arrestin-AP2 inh	DAGLB inhibitor	OPRM1-OPRD1 ag	Arr-AP2 CP1	GST GSH counter
CCOC=C1C(=O)N(C(C)=O)c2cc(OC)c(OC)cc21	–	–	–	–	–	–	·	·
CC1CN(S(=O)(=O)c2ccc(CN3C(=O)c4cccnc4C3=O)cc2)c2ccccc2O1 (stereo unspecified)	–	–	–	59	–	–	–	–
O=S(=O)(/N=C(\c1ccc(F)cc1)N1CCOCC1)c1ccccc1	·	·	·	·	–	·	·	·
Cc1ccccc1OCC(=O)Nc1cccc2nsnc12	–	–	–	101	–	–	–	–
COc1ccc(N(C(=O)c2ccco2)C(C(=O)NC2CCCCC2)c2cccs2)cc1OC (stereo unspecified)	–	–	–	105	–	–	–	–
O=C1C=C(c2ccc(CO)cc2)C[C@@H](c2ccc(F)cc2)C1	·	·	·	·	–	·	·	·
COCCN=C1N[C@@H](c2cccc(C(F)(F)F)c2)C(C(=O)OC)=C(C)N1Cc1ccccc1	–	–	–	–	–	–	·	·
Cc1cc(Oc2cccc3c2S(=O)(=O)N(C2CCCC2)CC(COCc2ccccc2)O3)cc(C)c1C (stereo unspecified)	–	–	–	57	–	–	–	–
CCN(CC)S(=O)(=O)c1ccc(C(O)=C(C#N)c2nc3ccccc3n2C)cc1	–	–	–	–	–	–	·	·
O=S(=O)(NCc1ccc2c(c1)OCO2)c1ccc(Cl)s1	–	–	–	105	–	–	–	–
COc1ccc(NS(=O)(=O)c2ccc(Br)cc2)cn1	–	–	–	57	–	–	–	–
COc1ccc(/C=C2/SC(=S)N(CCCC(=O)N3CCN(C)CC3)C2=O)cc1	–	–	–	–	–	–	·	·
N/C(=N\OC(=O)c1cccs1)c1cccnc1	–	–	–	–	–	–	·	·
CCCS(=O)(=O)N1CCCC(C(=O)NCC2CCCO2)C1 (stereo unspecified)	–	–	–	80	–	–	–	–
Cc1ccc(C(=O)NCC(=O)OCC(=O)Nc2ccccc2[N+](=O)[O-])cc1	–	–	–	–	–	–	·	·
Cc1occc1C(=O)NCc1cccs1	–	–	–	78	–	–	–	–
Cc1cccc2sc(N(CCCN(C)C)C(=O)c3ccc(S(=O)(=O)N4CCc5ccccc5C4)cc3)nc12	–	–	–	–	–	–	·	·
CCOc1ccccc1CNC(=O)CCCn1ncn2c(cc3occc32)c1=O	–	–	–	64	–	–	–	–
COc1ccc(OC)c(N(CC(=O)Nc2cccnc2)S(=O)(=O)c2ccc(OC)c(OC)c2)c1	–	–	–	–	–	–	·	·
COc1ccc(C(=O)NCCCN2CCN(CCCNC(=O)c3ccc(OC)c(OC)c3)CC2)cc1OC	–	–	–	–	–	–	·	·
O=C(COc1ccccc1Cl)N(Cc1cccs1)C1CCS(=O)(=O)C1 (stereo unspecified)	–	–	–	58	–	–	–	–
CCNc1nc(NCC)n2c(SCC(=O)Nc3cccc(Cl)c3)nnc2n1	–	–	–	59	–	–	–	–
CCN(CC)c1ccc2cc(-c3nc4ccccc4[nH]3)c(=O)oc2c1	–	–	–	–	–	–	·	·
CC(C)(C)c1cc(CCC(=O)N2CCC2)cc(C(C)(C)C)c1O	–	–	–	–	–	–	·	·
Cc1noc(C)c1NC(=O)N(C)C[C@H]1OCCCC[C@@H](C)Oc2ccc(NS(=O)(=O)c3ccccc3)cc2C(=O)N([C@H](C)CO)C[C@@H]1C	·	·	·	·	–	·	·	·
CCC1NC(=O)c2cc3ccccc3cc2-n2c1nc1cc(OC)c(OC)cc1c2=O (stereo unspecified)	·	·	·	·	–	·	·	·
COc1ccc(C(=O)NC(=S)Nc2ccc(S(=O)(=O)Nc3cc(OC)nc(OC)n3)cc2)cc1	–	–	–	56	–	–	–	–
Cc1ccc([C@H]2N[C@]3(CCCN(Cc4ccc(Br)cc4)C3=O)[C@H]3C(=O)N(Cc4ccccc4)C(=O)[C@@H]23)cc1	·	·	·	·	–	·	·	·
